From ChEMBL document CHEMBL5579848, “Isothiocyanate-Corticosteroid Conjugates against asthma: Unity makes strength” (Eur J Med Chem, 2024)
In brackets after ≈: the same amount, converted by molar mass. Activity calls are given as the source filed them. The rule behind the calls is not given here.

How the values were obtained:
[1] = Solubility of compound in PBS at pH 7.4 at 5 mg incubated at 25 degreeC for 6 hrs by UHPLC analysis; format: physicochemical
In short: (§1)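 Solid compound (5 mg) was shaken in 1 mL water, PBS (pH 7.4, 50 mM) or pepsin-free SGF (pH 1.2) for 6 h at 25 °C. Suspensions were filtered (0.45 μm) and the filtrate quantified by UHPLC, reported in mg/L; triplicate, mean values.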

[2] = Solubility of compound in water at 5 mg incubated at 25 degreeC for 6 hrs by UHPLC analysis; format: physicochemical; in short: as §1
[3] = Induction of H2S release in PBS at pH 7.4 at 100 uM pretreated with L-Cys for 10 mins followed by compound addition and measured after 30 mins by free radical analyzer; format: physicochemical; conditions: buffer, pH 7.4, 0.5 h
In short: (§2)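 An H2S-selective mini-electrode was equilibrated in PBS pH 7.4, and compound was added to 100 μM final (1 % DMSO). Amperometric current was recorded for 30 min, with or without L-cysteine 4 mM added 10 min before. Current was converted to H2S using NaHS calibration (1–10 µM, pH 4.0); mean ± SEM.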

[4] = Half life in PBS at pH 7.4 at 100 uM incubated at 37 degreeC up to 24 hrs by UPHLC analysis; format: ADME
In short: (§3)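 A 10 mM DMSO stock was diluted to 100 μM in PBS (pH 7.4, 50 mM) or pepsin-free SGF (pH 1.2) and held at 37 ± 0.5 °C for 24 h. Timed aliquots were quantified by reverse-phase UHPLC-DAD against calibration curves (1.56–100 ppm), tracking the parent compound plus aminoacetate and corticosteroid metabolites. Pseudo-first-order t1/2 was calculated; n = 3.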

RBL-2H3 [5] = assay: Cytotoxicity against rat RBL-2H3 cells assessed as reduction cell viability at 100 uM after 24 hrs by WST assay; format: toxicity, cell-based; conditions: rbl-2h3, 24 h
In short: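 RBL-2H3 cells were grown in MEM with 10 % FBS, 10^4 cells/well, and attached for 24 h. They were then exposed 24 h to 100 μM compound (final) or 0.1 % DMSO. WST-1 (1:10) was added for 60 min at 37 °C and absorbance read at 450 nm. Viability is expressed as % of vehicle; mean ± SEM.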

RBL-2H3 [6] = assay: Inhibition of mast cell degranulation in DNP-HSA antigen sensitized rat RBL-2H3 cells assessed as reduction in beta-hexoaminosidase release at 100 uM preincubated for 5 mins followed by DNP addition and measured after 1 hr by multiplate reader; format: functional, cell-based; conditions: time 65.0 min
In short: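 RBL-2H3 cells (72×10^3/well) were sensitized overnight with anti-DNP IgE 0.50 µg/ml, then moved to phenol-free DMEM with 1 mg/ml BSA. Cells were preincubated 5 min at 37 °C with 0.1 % DMSO, cromolyn 1 mM or compound 100 μM, then challenged with DNP-HSA 10 ng/ml. After 1 h, supernatant was incubated 1 h with 1.4 mM p-nitrophenyl-N-acetyl-β-D-glucosaminide (citrate pH 4.2), stopped with Trizma pH 9.4, and read at 405 nm.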

Albumin [7] = biological target: T1, Albumin (Bos taurus, UniProt P02769); assay: Stability in 3% bovine serum albumin assessed as parent compound remaining at 200 uM incubated at 37 degreeC for 10 mins by UHPLC analysis; format: ADME; conditions: cattle, 3% bovine serum albumin solution, read-out: Stability
T1 sequence (P02769 whole entry): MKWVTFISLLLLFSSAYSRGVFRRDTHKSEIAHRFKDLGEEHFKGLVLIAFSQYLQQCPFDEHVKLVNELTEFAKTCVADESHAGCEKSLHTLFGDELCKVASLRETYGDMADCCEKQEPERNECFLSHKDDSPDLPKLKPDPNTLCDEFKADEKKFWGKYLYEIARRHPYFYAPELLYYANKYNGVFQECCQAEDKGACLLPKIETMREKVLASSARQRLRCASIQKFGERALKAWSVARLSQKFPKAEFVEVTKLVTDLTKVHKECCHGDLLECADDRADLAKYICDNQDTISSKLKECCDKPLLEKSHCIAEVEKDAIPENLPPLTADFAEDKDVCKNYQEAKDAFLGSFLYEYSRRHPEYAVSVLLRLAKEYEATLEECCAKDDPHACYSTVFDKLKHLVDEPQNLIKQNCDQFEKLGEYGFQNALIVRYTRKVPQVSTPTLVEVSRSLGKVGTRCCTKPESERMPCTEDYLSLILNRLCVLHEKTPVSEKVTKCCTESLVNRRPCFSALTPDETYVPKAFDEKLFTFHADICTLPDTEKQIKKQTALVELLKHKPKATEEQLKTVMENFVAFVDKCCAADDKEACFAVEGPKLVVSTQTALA
In short: (§4)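 A 10 mM DMSO stock was diluted to 200 μM in 3 % BSA in PBS and incubated at 37 ± 0.5 °C for up to 4 h. Timed samples were deproteinized with an equal volume of acetonitrile/0.1 % TFA, centrifuged, filtered and quantified by UHPLC. Results are given as pseudo-first-order t1/2 or % parent remaining at 10 min; n ≥ 3.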

[8] = Induction of H2S release in PBS at pH 7.4 at 100 uM measured after 30 mins by free radical analyzer; format: physicochemical; conditions: buffer, pH 7.4, 0.5 h; in short: as §2
[9] = Solubility of compound in simulated gastric fluid at pH 1.2 in absence of pepsin at 5 mg incubated at 25 degreeC for 6 hrs by UHPLC analysis; format: ADME; conditions: simulated gastric fluid without pepsin; in short: as §1
[10] = Half life in simulated gastric fluid at pH 1.2 in absence of pepsin at 100 uM incubated at 37 degreeC up to 24 hrs by UPHLC analysis; format: ADME; conditions: simulated gastric fluid without pepsin; in short: as §3
Mus musculus [11] = assay: Anti-asthmatic activity in OVA-induced female BALB/c mouse model assessed as reduction in detachment of the lamina propria at 2 mg/kg, ip for 30 min before every ovalbumin challenge on day 0 and 7 and measured after 21 days by H and E staining based microscopic analysis; format: functional, organism-based; conditions: time 21.0 day
In short: (§5)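 Female BALB/c mice (20 g, 8 weeks) sensitized s.c. with 100 μg ovalbumin adsorbed to 13.3 mg aluminum hydroxide gel (0.4 ml) on days 0 and 7; saline controls. Test agent (1–2 mg/kg, or equimolar 3,51 × 10^-6 mol) or vehicle given ip 30 min before each OVA dose. Killed day 21 by enflurane overdose; lungs, bronchi, blood collected.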

Mus musculus [12] = assay: Anti-asthmatic activity in OVA-induced ip dosed female BALB/c mouse model assessed as reduction in pulmonary IL-13 level administered for 30 min before every ovalbumin challenge on day 0 and 7 and measured after 21 days by ELISA; format: functional, organism-based; conditions: dose 1-2 mg/kg, time 21.0 day; in short: as §5
Mus musculus [13] = assay: Anti-asthmatic activity in OVA-induced female BALB/c mouse model assessed as reduction in alpha-SMA positive muscle layers at 1 to 2 mg/kg, ip for 30 min before every ovalbumin challenge on day 0 and 7 and measured after 21 days by immunohistochemical staining based microscopic analysis; format: functional, organism-based; conditions: dose 1-2 mg/kg, time 21.0 day; in short: as §5
Albumin [14] = biological target: T1, Albumin; assay: Half life in 3% bovine serum albumin at 200 uM incubated up to 4 hrs by UHPLC analysis; format: ADME; conditions: cattle, 3% bovine serum albumin solution; in short: as §4
Mus musculus [15] = assay: Anti-asthmatic activity in OVA-induced ip dosed female BALB/c mouse model assessed as inhibition of bronchial hyperreactivity administered 30 min prior to every ovalbumin challenge on day 0 and 7 and measured after 21 days by isometric force transducer analysis; format: functional, organism-based; conditions: dose 1-2 mg/kg, time 21.0 day; in short: as §5
Mus musculus [16] = assay: Anti-asthmatic activity in OVA-induced female BALB/c mouse model assessed as reduction in cell infiltration at 1 mg/kg, ip for 30 min before every ovalbumin challenge on day 0 and 7 and measured after 21 days by H and E staining based microscopic analysis; format: functional, organism-based; conditions: time 21.0 day; in short: as §5
Mus musculus [17] = assay: Anti-asthmatic activity in OVA-induced female BALB/c mouse model assessed as reduction in cell infiltration at 2 mg/kg, ip for 30 min before every ovalbumin challenge on day 0 and 7 and measured after 21 days by H and E staining based microscopic analysis; format: functional, organism-based; conditions: time 21.0 day; in short: as §5
Mus musculus [18] = assay: Anti-asthmatic activity in OVA-induced female BALB/c mouse model assessed as reduction in alpha-SMA positive muscle layers at 3.512 x 10^-6M, ip for 30 min before every ovalbumin challenge on day 0 and 7 and measured after 21 days by immunohistochemical staining based microscopic analysis; format: functional, organism-based; conditions: dose 3.512 10^-6M, time 21.0 day; in short: as §5
Mus musculus [19] = assay: Anti-asthmatic activity in OVA-induced female BALB/c mouse model assessed as reduction in detachment of the lamina propria at 1 mg/kg, ip for 30 min before every ovalbumin challenge on day 0 and 7 and measured after 21 days by H and E staining based microscopic analysis; format: functional, organism-based; conditions: time 21.0 day; in short: as §5
Mus musculus [20] = assay: Anti-asthmatic activity in OVA-induced female BALB/c mouse model assessed as restoration of structure of alveolar septa at 3.512 x 10^-6M, ip for 30 min before every ovalbumin challenge on day 0 and 7 and measured after 21 days by H and E staining based microscopic analysis; format: functional, organism-based; conditions: dose 3.512 10^-6M, time 21.0 day; in short: as §5
Mus musculus [21] = assay: Anti-asthmatic activity in OVA-induced female BALB/c mouse model assessed as reduction in thickening of airway smooth muscle layer at 2 mg/kg, ip for 30 min before every ovalbumin challenge on day 0 and 7 and measured after 21 days by H and E staining based microscopic analysis; format: functional, organism-based; conditions: time 21.0 day; in short: as §5
Mus musculus [22] = assay: Anti-asthmatic activity in OVA-induced female BALB/c mouse model assessed as reduction in IgE level in plasma at 2 mg/kg, ip for 30 min before every ovalbumin challenge on day 0 and 7 and measured after 21 days by ELISA; format: functional, organism-based; conditions: time 21.0 day; in short: as §5
Mus musculus [23] = assay: Anti-asthmatic activity in OVA-induced female BALB/c mouse model assessed as reduction in thickening of airway smooth muscle layer at 1 mg/kg, ip for 30 min before every ovalbumin challenge on day 0 and 7 and measured after 21 days by H and E staining based microscopic analysis; format: functional, organism-based; conditions: time 21.0 day; in short: as §5
Mus musculus [24] = assay: Anti-asthmatic activity in OVA-induced female BALB/c mouse model assessed as restoration of structure of bronchial epithelium at 3.512 x 10^-6M, ip for 30 min before every ovalbumin challenge on day 0 and 7 and measured after 21 days by H and E staining based microscopic analysis; format: functional, organism-based; conditions: dose 3.512 10^-6M, time 21.0 day; in short: as §5
Mus musculus [25] = assay: Anti-asthmatic activity in OVA-induced female BALB/c mouse model assessed as restoration of structure of airway smooth muscle at 3.512 x 10^-6M, ip for 30 min before every ovalbumin challenge on day 0 and 7 and measured after 21 days by H and E staining based microscopic analysis; format: functional, organism-based; conditions: dose 3.512 10^-6M, time 21.0 day; in short: as §5

SMILES | solubility at 6 h [1] [µg/mL] | solubility at 6 h [2] [µg/mL] | Activity [3] | half-life at 100 µM [4] [h] | remaining at 10 min, 200 µM (Albumin [7]) [%] | Activity [8] | solubility at 6 h [9] [µg/mL] | half-life at 100 µM [10] [h] | Activity (RBL-2H3 [5]) | inhibition (RBL-2H3 [6]) | other results
C[C@@H]1C[C@H]2[C@@H]3CCC4=CC(=O)C=C[C@]4(C)[C@@]3(F)[C@@H](O)C[C@]2(C)[C@@]1(O)C(=O)COC(=O)CN | – | – | – | – | – | – | – | – | – | Active | –
[Na+].[SH-] [SODIUM HYDROSULFIDE] | – | – | <= 20 uM | – | – | <= 20 uM | – | – | – | – | –

Further lines, with some results ahead:

solubility at 6 h [1] [µg/mL] | solubility at 6 h [2] [µg/mL] | Activity [3] | half-life at 100 µM [4] [h] | remaining at 10 min, 200 µM (Albumin [7]) [%] | Activity [8] | solubility at 6 h [9] [µg/mL] | half-life at 100 µM [10] [h] | SMILES | Activity (RBL-2H3 [5]) | inhibition (RBL-2H3 [6]) | other results
< 0.1 | < 0.1 | ~ 2 uM | > 24 | 23 | ~ 2 uM | < 0.1 | > 24 | CCCC1O[C@@H]2C[C@H]3[C@@H]4CCC5=CC(=O)C=C[C@]5(C)[C@H]4[C@@H](O)C[C@]3(C)[C@]2(C(=O)COC(=O)CN=C=S)O1 (some centres not stated) | Non-Toxic | Active | –
0.25 (≈ 0.439 µM) | 0.55 (≈ 0.965 µM) | ~ 2 uM | > 24 | – | ~ 2 uM | < 0.1 | > 24 | C[C@]12C=CC(=O)C=C1CC[C@@H]1[C@@H]2[C@@H](O)C[C@@]2(C)[C@H]1C[C@H]1O[C@@H](C3CCCCC3)O[C@]12C(=O)COC(=O)CN=C=S | Non-Toxic | Active | Activity (Mus musculus [11]): Active; Activity (Mus musculus [12]): Dose-Dependent Effect; Activity (Mus musculus [13]): Active; half-life at 200 µM (Albumin [14]): 1.4 h; inhibition (Mus musculus [15]): Dose-Dependent Effect; Activity (Mus musculus [16]): inactive; Activity (Mus musculus [17]): Active; Activity (Mus musculus [18]): Active; Activity (Mus musculus [19]): inactive; Activity (Mus musculus [20]): Active; Activity (Mus musculus [21]): Active; Activity (Mus musculus [22]): Active; Activity (Mus musculus [23]): inactive; Activity (Mus musculus [24]): Active; Activity (Mus musculus [25]): Active
< 0.1 | 0.14 (≈ 0.285 µM) | ~ 2 uM | 0.7 | 6 | ~ 2 uM | < 0.1 | 10 | C[C@@H]1C[C@H]2[C@@H]3CCC4=CC(=O)C=C[C@]4(C)[C@@]3(F)[C@@H](O)C[C@]2(C)[C@@]1(O)C(=O)COC(=O)CN=C=S | Non-Toxic | Active | –
